Measured values published in ChEMBL document CHEMBL3286353, “Optimization of small-molecule inhibitors of influenza virus polymerase: from thiophene-3-carboxamide to polyamido scaffolds” (J Med Chem, 2014).
≈ marks a conversion by molar mass, not a printed value. Calls of active or inactive are those of the source. The calls are words filed in the database; no cut-off is given here.

Tests used:
[1] = Inhibition of Influenza A virus RdRP infected in human HEK293T cells after 24 hrs by dual luciferase reporter gene assay; assay type: cell-based; settings: HEK-293T
Summary of the method: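 HEK 293T cells (10^5 per well) were transfected 24 h after seeding with PB1, PB2, PA and NP plasmids (100 ng each), a pol I firefly luciferase reporter (50 ng) and pRL-SV40 Renilla (50 ng), with compound or DMSO. Medium was replaced with compound-containing DMEM at 4 h. Dual luciferase was read at 24 h post-transfection, with DMSO set as 100%. EC50 is mean ± SD, ≥3 experiments in duplicate.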

[2] = Inhibition of Influenza A virus GST-tagged PB1 (1 to 25) expressed in Escherichia coli binding to Influenza A virus 6His-tagged PA (239 to 716) expressed in Escherichia coli BL21(DE3) by ELISA
Summary of the method: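 Plates coated with 400 ng purified E. coli-expressed 6His-PA(239-716) for 3 h at 37 °C, then blocked with 2% BSA/PBS for 1 h at 37 °C. GST-PB1(1-25) (200 ng; GST alone as control) was added with compound at 10, 50, 100 or 200 μM and incubated overnight at room temperature. Detection used HRP anti-GST mAb (1:3000) and TMB at 450 nm, with DMSO set as 100%. IC50 is mean ± SD, ≥3 experiments in duplicate.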

[3] = Cytotoxicity against human HEK293T cells after 24 hrs by MTT assay; assay type: cell-based, HEK-293T
Summary of the method: (§1)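 MTT assay. HEK 293T or MDCK cells (2×10^4 per well) were cultured at 37 °C in DMEM with serially diluted compounds (250 to 1.9 μM), for 24 h (293T) or 48 h (MDCK). MTT (5 mg/ml stock) was then added for 4 h, cells were lysed and incubated 3 h more, and absorbance was read at 620 nm. CC50 is the concentration cutting viability 50%, mean ± SD of ≥3 independent experiments in duplicate.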

[4] = Cytotoxicity against MDCK cells after 48 hrs by MTT assay; assay type: cell-based, Canis lupus familiaris; settings: dog; summary of the method: as §1
Influenza A virus [5] = assay: Inhibition of Influenza A virus A/PR/8/34 infected in MDCK cells after 48 hrs by plaque reduction assay; assay type: functional, organism-based; settings: A/PR/8/34, MDCK
Summary of the method: (§2)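 Confluent MDCK monolayers in 12-well plates were infected with about 40 PFU/well in DMEM with 1 µg/ml TPCK-trypsin and 0.14% BSA, with compound or DMSO, for 1 h at 37 °C. Overlay was serum-free medium with trypsin, BSA, 1.2% Avicel and compound. After 48 h, cells were fixed with 4% formaldehyde, stained with 0.1% toluidine blue and plaques counted, with DMSO set as 100%. EC50 is mean ± SD, ≥3 experiments in duplicate.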

Human betaherpesvirus 5 = assay: Inhibition of HCMV UL54 expressed in baculovirus interaction with UL44 expressed in baculovirus after 1 hr by ELISA
Summary of the method: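 Plates coated with […] purified baculovirus-expressed HCMV UL54, then blocked with 2% BSA/PBS for 1 h. Purified UL44 ([…]) carrying a C-terminal EEF tag was added with compound or DMSO (1% final) for 1 h at 37 °C. Detection used MAb YL1/2 (1 h, 37 °C), then HRP anti-rat antibody and TMB, read at 450 nm. Compounds were tested up to 200 μM.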

[6] = Inhibition of Influenza A virus (A/Solomon Islands/3/2006(H1N1)) infected in MDCK cells after 48 hrs by plaque reduction assay; assay type: functional, cell-based; summary of the method: as §2
Influenza A virus [7] = assay: Inhibition of Influenza A virus A/Padova/30/11(H1N1) infected in MDCK cells after 48 hrs by plaque reduction assay; assay type: functional, organism-based; summary of the method: as §2
Influenza A virus [8] = assay: Inhibition of Influenza A virus A/[…]/67/05(H3N2) infected in MDCK cells after 48 hrs by plaque reduction assay; assay type: functional, organism-based; summary of the method: as §2
[9] = Solubility of the compound in D2O at 25 degC after 24 hrs by NMR analysis; assay type: physicochemical
[10] = Inhibition of Influenza A virus (A/Parma/24/2009(H1N1)) infected in MDCK cells after 48 hrs by plaque reduction assay; assay type: functional, cell-based; summary of the method: as §2
Liver microsome = assay: Metabolic stability in human liver microsomes after 30 mins by HPLC-MS/MS analysis; assay type: ADME; settings: 0.5 h
[11] = Permeability of the compound by PAMPA; assay type: physicochemical
Influenza B virus [12] = assay: Inhibition of Influenza B virus (B/Lee/40) infected in MDCK cells after 48 hrs by plaque reduction assay; assay type: functional, organism-based; settings: B/Lee/1940, MDCK; summary of the method: as §2
Influenza B virus [13] = assay: Inhibition of Influenza B virus (B/Malaysia/2506/2004) infected in MDCK cells after 48 hrs by plaque reduction assay; assay type: functional, cell-based; settings: B/Malaysia/2506/2004, MDCK; summary of the method: as §2
[14] = Metabolic stability in human liver microsomes assessed as compound remaining after 30 mins by HPLC-MS/MS analysis; assay type: ADME; settings: read-out: Stability

Row | Structure (SMILES) | EC50 [1] | IC50 [2] | CC50 at 24 h [3] | CC50 at 48 h [4] | EC50 (Influenza A virus [5]) | inhibition activity call (active/not active) (Human betaherpesvirus 5) | EC50 [6] | EC50 (Influenza A virus [7]) | EC50 (Influenza A virus [8]) | solubility at 24 h [9] | EC50 [10] | Stability (Liver microsome) | permeability [11] | EC50 (Influenza B virus [12]) | EC50 (Influenza B virus [13]) | inhibition (Human betaherpesvirus 5) | IC50 [1] | remaining at 0.5 h [14]
1 | CCC(C)NC(=O)c1ccccc1NC(=O)c1ccc(C)c(S(=O)(=O)Nc2cccc(NC(=O)c3ccccc3)c2)c1 (stereo unspecified) | > 100 µM | > 200 µM | > 250 µM | > 250 µM | > 100 µM |  |  |  |  |  |  |  |  |  |  |  |  | 
2 | O=C(Nc1cnn(C23CC4CC(CC(C4)C2)C3)c1)c1cnn2c1NC(c1ccccc1)CC2C(F)(F)F (stereo unspecified) |  | > 200 µM | 30.1 µM | 20.2 µM |  |  |  |  |  |  |  |  |  |  |  |  |  | 
3 | NC(=O)c1c(NC(=O)c2cnn3c(C(F)(F)F)cc(-c4ccccc4)nc23)sc2c1CCCC2 | 70.5 µM | 120 µM | > 250 µM | > 250 µM | > 100 µM |  |  |  |  |  |  |  |  |  |  |  |  | 
4 | O=C(Nc1ccccc1Cl)c1ccc2c(c1)C1C3CCC(C3)C1C(c1ccccc1)N2 (stereo unspecified) | > 100 µM | > 200 µM | > 250 µM | > 250 µM | > 100 µM |  |  |  |  |  |  |  |  |  |  |  |  | 
5 | NC(=O)c1c(NC(=O)c2nc3nc(-c4ccccc4)cc(C(F)(F)F)n3n2)sc2c1CCCC2 | 9.2 µM | 7.5 µM | > 250 µM | > 250 µM | 23.7 µM | inactive | 23.3 µM | 20.6 µM | 20 µM | 2.4 µg/mL (≈ 4.93 µM) | 22.9 µM | Stable | permeable | 33.5 µM | 25.9 µM |  |  | 
6 | Cn1c(=O)cc2c3c(c(N4CCCCC4)ccc31)C(=O)c1ccccc1-2 |  |  |  |  |  | Active |  |  |  |  |  |  |  |  |  |  |  | 
7 | NC(=O)c1ncn([C@@H]2O[C@H](CO)[C@@H](O)[C@H]2O)n1 [RIBAVIRIN] | 24.9 µM |  | > 250 µM | > 250 µM | 15.6 µM |  |  |  |  |  |  |  |  |  |  |  |  | 
8 | NC(=O)c1c(NC(=O)c2cnn3c(C(F)F)cc(-c4ccccc4)nc23)sc2c1CCC2 | 29.5 µM |  | > 250 µM | > 250 µM | 75.5 µM |  | > 100 µM | > 100 µM | > 100 µM |  | 95.5 µM |  |  | > 100 µM | > 100 µM | inactive | 31.4 µM | 37%
9 | Cc1ccc(-c2cc(C(F)(F)F)n3ncc(C(=O)Nc4sc5c(c4C(N)=O)CCCC5)c3n2)cc1 | 63 µM | 43 µM | > 250 µM | > 250 µM | 101 µM |  |  |  |  |  |  |  |  |  |  |  |  | 
10 | COc1ccc(-c2cc(C(F)(F)F)n3ncc(C(=O)Nc4sc5c(c4C(N)=O)CCCC5)c3n2)cc1 |  | 135 µM | 40.4 µM | 51.3 µM |  |  |  |  |  |  |  |  |  |  |  |  |  | 
11 | O=C(Nc1ccc2c(c1)CCC2)c1cnn2c(C(F)(F)F)cc(-c3cccs3)nc12 |  | 35.1 µM | 12.4 µM | 18.3 µM |  |  |  |  |  |  |  |  |  |  |  |  |  | 
12 | NC(=O)c1c(NC(=O)c2cnn3c(C(F)(F)F)cc(-c4ccccc4)nc23)sc2c1CCC2 | 27.5 µM | 44.8 µM | > 250 µM | > 250 µM | 57 µM |  |  |  |  |  |  |  |  |  |  |  |  | 
13 | CCC(C)NC(=O)c1ccccc1NC(=O)c1ccc(C)c(S(=O)(=O)Nc2cc(C)ccc2C)c1 (stereo unspecified) | 45.9 µM | 30.5 µM | > 250 µM | > 250 µM | 18.7 µM | inactive | 17.5 µM | 22.6 µM | 15.9 µM |  | 25 µM |  |  | 21.8 µM | 29.6 µM |  |  | 
14 | CCC(C)NC(=O)c1ccccc1NC(=O)c1cccc(S(=O)(=O)Nc2ccccc2)c1 (stereo unspecified) | 17.2 µM | 9.2 µM | > 250 µM | > 250 µM | 30.5 µM | inactive | 22.5 µM | 37.6 µM | 23.5 µM | 1 µg/mL (≈ 2.21 µM) | 43 µM |  | permeable | 25.5 µM | 26.3 µM |  |  | 50%
15 | NC(=O)c1c(NC(=O)c2cccnc2)sc2c1CCCC2 |  | > 200 µM | > 250 µM | 45.2 µM |  |  |  |  |  |  |  |  |  |  |  |  |  | 
16 | CCC(C)NC(=O)c1ccccc1NC(=O)c1cccc(S(=O)(=O)Nc2ccc(O)cc2)c1 (stereo unspecified) | 82.6 µM | > 200 µM | > 250 µM | > 250 µM | > 100 µM |  |  |  |  |  |  |  |  |  |  |  |  | 
17 | COC(=O)C1=C(N)N(c2cccc(Cl)c2C)C2=C(C(=O)CCC2)C1c1ccc2c(c1)OCO2 (stereo unspecified) | 18.5 µM | 30.4 µM |  |  |  |  |  |  |  |  |  |  |  |  |  |  |  | 
18 | CCC(C)NC(=O)c1ccccc1NC(=O)c1cccc(S(=O)(=O)Nc2cc(C)ccc2C)c1 (stereo unspecified) | 25.7 µM | 84 µM | > 250 µM | > 250 µM | 35.2 µM | inactive | 16.5 µM | 16.7 µM | 10.8 µM |  | 22.1 µM |  |  | 15.5 µM | 19.8 µM |  |  | 
19 | Cc1ccc(C)c(NS(=O)(=O)c2cc(C(=O)Nc3ccccc3C(=O)Nc3ccccc3)ccc2C)c1 | > 100 µM | 91.9 µM | > 250 µM | 70.3 µM | 24.7 µM |  |  |  |  |  |  |  |  |  |  |  |  | 
20 | NC(=O)c1c(NC(=O)c2cnn3c(C(F)F)cc(-c4ccccc4)nc23)sc2c1CCCC2 | 94.2 µM | 91.2 µM | > 250 µM | > 250 µM | 66 µM |  |  |  |  |  |  |  |  |  |  |  |  | 
